Measurements gathered from unrelated publications.
Each line is one published result; the experiments were not run side by side.
CA2: Carbonic anhydrase 2 (CA2, Homo sapiens, UniProt P00918)
OPRD1: Delta-type opioid receptor (OPRD1, Homo sapiens, UniProt P41143)
SNCA fibril: Alpha-synuclein, fibril (SNCA, Homo sapiens, UniProt P37840)
Sigmar1: Sigma non-opioid intracellular receptor 1 (Sigmar1, Rattus norvegicus, UniProt Q9R0C9)
HTR3A: 5-hydroxytryptamine receptor 3A (HTR3A, Homo sapiens, UniProt P46098)
ADRA2A: Alpha-2A adrenergic receptor (ADRA2A, Homo sapiens, UniProt P08913)
Pam: Peptidylglycine alpha-amidating monooxygenase (Pam, Rattus norvegicus, UniProt P14925)
CA1: Carbonic anhydrase 1 (CA1, Homo sapiens, UniProt P00915)

Oc1cccc(Nc2nc(-c3ccc(F)cc3F)cs2)c1  Ki (Cholecystokinin receptor type A (CCKAR, Homo sapiens, UniProt P32238); cell-free assay): 3.6 µM
NS(=O)(=O)c1nnc(NC(=O)CC2CC2)s1  Ki (CA2; enzyme activity, inhibitor): 0.0076 µM
CNC(=O)[C@H]1O[C@@H](n2cnc3c(NC)nc(C#Cc4ccc(Cl)s4)nc32)[C@H](O)[C@@H]1O  Ki (OPRD1; ligand displacement, radioligand): > 10 µM
COc1ccc(C(=O)Nc2ccc(N3CCCN(c4ccccn4)CC3)cn2)cc1  Ki (SNCA fibril; ligand displacement, radioligand): 0.185 µM
C#CCN(CCCN1CCN(C2CCCCC2)CC1)CC(=O)Nc1ccc(C(=O)c2ccccc2)cc1  Ki (Sigmar1; ligand displacement, radioligand; cell membranes): 0.0169 µM
Cc1nc2cc(OCCCCN3CCN(c4cccc(Cl)c4Cl)CC3)ccc2s1  Ki (HTR3A; cell-free assay, radioligand): 0.13 µM
O[C@@H]1[C@H](O)[C@@H]2C[C@@H]2[C@H]1n1cnc2c(NCCc3ccccc3)nc(C#Cc3ccccc3Cl)nc21  Ki (OPRD1; ligand displacement, radioligand): > 10 µM
C#CCN(CCCN1CCN(c2ccc(F)cc2)CC1)Cc1ccc(C(=O)c2ccc([N+](=O)[O-])cc2)cc1  Ki (Sigmar1; ligand displacement, radioligand; cell membranes): 0.29 µM
CCCCOC(=O)[C@@]12C[C@@H]1[C@@H](n1cnc3c(NC)nc(C#Cc4ccc(Cl)s4)nc31)[C@H](O)[C@@H]2O  Ki (OPRD1; ligand displacement, radioligand): > 10 µM
CN1CCN(c2ccc(-c3ccnn3-c3ccc(S(N)(=O)=O)cc3)cc2)CC1  Ki (CA2; enzyme activity, inhibitor, stopped-flow): 0.587 µM
Cc1cc(C)c2c(c1)[C@@H](N(Cc1cc(C(F)(F)F)cc(C(F)(F)F)c1)c1nnn(C)n1)CCCN2C[C@H]1CC[C@H](C(=O)O)CC1  Ki (Cytochrome P450 2C19 (CYP2C19, Homo sapiens, UniProt P33261); enzyme activity, inhibitor; human, liver microsomes; pH 7.4): 7.6 µM
CNC(=O)[C@@]12C[C@@H]1[C@@H](n1cnc3c(NC4CC4c4ccccc4)nc(C#Cc4ccccc4)nc31)[C@H](O)[C@@H]2O (mixture of isomers)  Ki (OPRD1; ligand displacement, radioligand): > 10 µM
O=C1c2ccccc2CCN1CCCCN1CCN(c2cccc(Cl)c2Cl)CC1  Ki (HTR3A; ligand displacement, radioligand): 0.099 µM
CNC(=O)[C@@]12C[C@@H]1[C@@H](n1cnc3c(NCc4cccc(Cl)c4)nc(C#Cc4ccccc4)nc31)[C@H](O)[C@@H]2O  Ki (OPRD1; ligand displacement, radioligand): > 10 µM
CC[Si](C#Cc1ccc2c(c1)C=C([N+](=O)[O-])C(C(F)(F)F)O2)(CC)CC (stereo not shown)  Ki (ADRA2A; cell-free assay, radioligand): 1.6 µM
O=C(c1ccc(CNCCCN2CCN(C3CCCCC3)CC2)cc1)c1ccc([N+](=O)[O-])cc1  Ki (Sigmar1; ligand displacement, radioligand; cell membranes): 1.32 µM
NS(=O)(=O)c1ccc(C(F)(F)F)cc1  Ki (CA2; enzyme activity, inhibitor, absorbance): ~0.23 µM
COc1ccc(C(=O)Nc2ccc(N3C4CCC3CN(c3cnc5ccccc5c3)C4)cc2)cc1  Ki (SNCA fibril; ligand displacement, radioligand): 0.108 µM
NS(=O)(=O)c1ccc(-n2nccc2-c2ccc(N3CCCCC3)cc2)cc1  Ki (CA2; enzyme activity, inhibitor, stopped-flow): 0.689 µM
O=C(O)C=Cc1ccc([N+](=O)[O-])cc1  Ki (Pam; enzyme activity, inhibitor; pH 6): 600 µM
CNC(=O)[C@@]12C[C@@H]1[C@@H](n1cnc3c(NCc4cccc(Cl)c4)nc(Cl)nc31)[C@H](O)[C@@H]2O  Ki (OPRD1; ligand displacement, radioligand): > 10 µM
C#CCNCCCN1CCN(CCCNC(=O)c2ccc(C(=O)c3ccc([N+](=O)[O-])cc3)cc2)CC1  Ki (Sigmar1; ligand displacement, radioligand; cell membranes): 0.445 µM
O[C@@H]1[C@H](O)[C@@H]2C[C@@H]2[C@H]1n1cnc2c(NCc3cccc(Cl)c3)nc(C#Cc3ccc(F)c(F)c3)nc21  Ki (OPRD1; ligand displacement, radioligand): > 10 µM
CC1CCC(C(=O)Nc2nnc(S(N)(=O)=O)s2)CC1 (stereo not shown)  Ki (CA2; enzyme activity, inhibitor): 0.026 µM
CN(C)c1cccc2c(S(=O)(=O)Nc3ccc(C=CC(=O)O)cc3)cccc12  Ki (Pam; enzyme activity, inhibitor): 10 µM
CCCNc1nc(C#Cc2ccc(Cl)s2)nc2c1ncn2[C@H]1[C@H](O)[C@H](O)[C@]2(C(=O)NC)C[C@H]12  Ki (OPRD1; ligand displacement, radioligand): > 10 µM
CCCCN1CCC(COC(=O)c2ccc(N)c(OCF)c2)CC1  Ki (ADRA2A; cell-free assay, radioligand): > 10 µM
C#CCN(CCCN1CCN(C2CCCCC2)CC1)Cc1ccc(C(=O)c2ccc([N+](=O)[O-])cc2)cc1  Ki (Sigmar1; ligand displacement, radioligand; cell membranes): 0.0298 µM
NS(=O)(=O)c1nnc(NC(=O)C2CCCC2)s1  Ki (CA2; enzyme activity, inhibitor): 0.0262 µM
C#CCNCc1ccc(C(=O)c2ccc([N+](=O)[O-])cc2)cc1  Ki (Sigmar1; ligand displacement, radioligand; cell membranes): 0.12 µM
NS(=O)(=O)c1nnc(NC(=O)C2CC2)s1  Ki (CA1; enzyme activity, inhibitor): 0.157 µM
NS(=O)(=O)c1ccc(-n2nccc2-c2ccc(N3CCOCC3)cc2)cc1  Ki (CA2; enzyme activity, inhibitor, stopped-flow): 0.624 µM
NS(=O)(=O)c1nnc(NC(=O)CC2CCC2)s1  Ki (CA1; enzyme activity, inhibitor): 0.0778 µM
NC(=O)N1c2ccccc2C=Cc2ccccc21  Ki (NAD(P)H dehydrogenase [quinone] 1 (NQO1, Homo sapiens, UniProt P15559); enzyme activity, inhibitor, absorbance): 811 µM
Nc1ccnc2ccccc12  Ki (ADRA2A; ligand displacement, radioligand; cell membranes): 5.6 µM
O=C(O)C#Cc1ccccc1  Ki (Pam; enzyme activity, inhibitor; pH 6): 2000 µM
NS(=O)(=O)c1nnc(NC(=O)CC2CCCC2)s1  Ki (CA1; enzyme activity, inhibitor): 0.0863 µM
